Source: ChEMBL document CHEMBL1124368 (J Med Chem, 1989)

What was measured:
[1] = target: T1, Dihydrofolate reductase (Rattus norvegicus, UniProt Q920D2); assay: In vitro inhibitory concentration against rat liver dihydrofolate reductase(DHFR); settings: read-out: I50
T1 sequence (Q920D2 whole entry): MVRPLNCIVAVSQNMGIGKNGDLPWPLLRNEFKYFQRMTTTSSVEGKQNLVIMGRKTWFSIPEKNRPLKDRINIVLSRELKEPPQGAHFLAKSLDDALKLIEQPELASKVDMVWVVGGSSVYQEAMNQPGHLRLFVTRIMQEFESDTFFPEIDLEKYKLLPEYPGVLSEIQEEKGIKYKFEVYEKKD
Procedure, shortened: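 Partially purified rat liver DHFR, prepared by the Bertino and Fischer method, assayed spectrophotometrically at 340 nm. I50 is the final inhibitor concentration that cuts the reaction rate to 50% of the uninhibited rate. […] Inhibitors were dissolved in 0.1 M HCl or 95% ethanol.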

[2] = system: Mus musculus; assay: Tumor volume in 24 days after tumor implantation at a dose of 6.25 mg/kg/day; assay type: functional
Procedure, shortened: (§1)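 10⁶ M5076 reticulum cell sarcoma cells were injected im into the left leg of female BDF₁ mice, five per group, on day 0. Compound in 10–20% DMSO/arachis oil was dosed ip daily on days 1–17. Tumor volumes (mm³) were recorded on days 12, 16, 20 and 24 after implantation, with NM marking a tumor that could not be measured.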

[3] = system: Mus musculus; assay: Tumor volume in 20 days after tumor implantation at a dose of 3.125 mg/kg/day; assay type: functional; procedure, shortened: as §1
[4] = system: Mus musculus; assay: Ratio of tumor volume of test(T) animals compared to control(C) animals x 100 T/C(%)] at a dose of 25 mg/kg/day; assay type: functional
Procedure, shortened: (§2)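 M5076 reticulum cell sarcoma: 10⁶ cells implanted im into the left leg of female BDF₁ mice (groups of five) on day 0. Treatment was ip, daily on days 1–17, in 10–20% DMSO in arachis oil. T/C% is treated tumor volume over control tumor volume × 100.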

[5] = system: Mus musculus; assay: Tumor volume in 16 days after tumor implantation at a dose of 50 mg/kg/day of compound; NM=Tumor not measurable; assay type: functional, organism-based; procedure, shortened: as §1
[6] = system: Mus musculus; assay: Mean of weight gain from day 0 to day 24 at a dose of 6.25 mg/kg/day; assay type: functional; set-up: unit not given here
Procedure, shortened: (§3)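 M5076 reticulum cell sarcoma: 10⁶ cells implanted im into the left leg of female BDF₁ mice (groups of five) on day 0. Drug in 10–20% DMSO in arachis oil was given ip daily on days 1–17. Weight change is the mean weight gain from day 0 to day 24.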

[7] = system: Mus musculus; assay: Ratio of tumor volume of test(T) animals compared to control(C) animals x 100 T/C(%)] at a dose of 3.125 mg/kg/day; assay type: functional; procedure, shortened: as §2
[8] = system: Mus musculus; assay: Mean of weight gain from day 0 to day 24 at a dose of 12.5 mg/kg/day of compound; assay type: functional; set-up: unit not given here; procedure, shortened: as §3
[9] = system: Mus musculus; assay: Mean of weight gain from day 0 to day 24 at a dose of 25 mg/kg/day of compound; assay type: functional; set-up: unit not given here; procedure, shortened: as §3
[10] = system: Mus musculus; assay: Tumor volume in 20 days after tumor implantation at a dose of 6.25 mg/kg/day of compound; assay type: functional; procedure, shortened: as §1
[11] = system: Mus musculus; assay: Mean of weight gain from day 0 to day 24 at a dose of 3.125 mg/kg/day of compound; assay type: functional; set-up: unit not given here; procedure, shortened: as §3
[12] = system: Mus musculus; assay: Tumor volume in 24 days after tumor implantation at a dose of 25 mg/kg/day of compound; assay type: functional; procedure, shortened: as §1
[13] = system: Mus musculus; assay: Tumor volume in 24 days after tumor implantation at a dose of 3.125 mg/kg/day; assay type: functional; procedure, shortened: as §1
[14] = system: Mus musculus; assay: Ratio of tumor volume of test(T) animals compared to control(C) animals x 100 T/C(%)] at a dose of 12.50 mg/kg/day; assay type: functional; procedure, shortened: as §2
[15] = system: Mus musculus; assay: Ratio of tumor volume of test(T) animals compared to control(C) animals x 100 T/C(%)] at a dose of 6.25 mg/kg/day; assay type: functional; procedure, shortened: as §2
[16] = system: Mus musculus; assay: Tumor volume in 24 days after tumor implantation at a dose of 12.5 mg/kg/day; assay type: functional; procedure, shortened: as §1
[17] = system: Mus musculus; assay: Tumor volume in 16 days after tumor implantation at a dose of 3.125 mg/kg/day of compound; assay type: functional; procedure, shortened: as §1

CCc1nc(N)nc(N)c1-c1ccc(N2CCNCC2)c(N)c1
IC50 [1]: > 25 µM

CCc1nc(N)nc(N)c1-c1ccc(NC)c([N+](=O)[O-])c1
Tumor volume [2]: 805 mm**3 | Tumor volume [3]: 822 mm**3 | Antitumor activity [4]: 10% | Tumor volume [5]: Not measurable | Weight change [6]: 3.3 | Antitumor activity [7]: 61% | Weight change [8]: 2.1 | Weight change [9]: 2.1 | Tumor volume [10]: 640 mm**3 | Weight change [11]: 4.3 | Tumor volume [12]: 220 mm**3 | Tumor volume [13]: 1407 mm**3 | Antitumor activity [14]: 20% | Antitumor activity [15]: 35% | Tumor volume [16]: 462 mm**3

CCc1nc(N)nc(N)c1-c1ccc(NCc2ccc(Cl)cc2)c([N+](=O)[O-])c1
Tumor volume [2]: 597 mm**3 | Tumor volume [3]: 552 mm**3 | Weight change [6]: 3.3 | Antitumor activity [7]: 29% | Weight change [8]: 2.9 | Weight change [11]: 3.2 | Tumor volume [13]: 873 mm**3 | Antitumor activity [14]: 13% | Antitumor activity [15]: 20% | Tumor volume [16]: 380 mm**3

CCc1nc(N)nc(N)c1-c1ccc(N(C)C2CCCCC2)c(N)c1
IC50 [1]: 8.5 µM

CCc1nc(N)nc(N)c1-c1ccc(NCc2ccc(C(F)(F)F)cc2)c([N+](=O)[O-])c1
Tumor volume [2]: 454 mm**3 | Tumor volume [3]: 627 mm**3 | Antitumor activity [4]: <8% | Weight change [6]: 2.3 | Antitumor activity [7]: 40% | Weight change [8]: 2 | Weight change [9]: 6.2 | Tumor volume [17]: 291 mm**3 | Weight change [11]: 3.4 | Tumor volume [13]: 948 mm**3 | Antitumor activity [14]: 12% | Antitumor activity [15]: 20% | Tumor volume [16]: 265 mm**3

CCc1nc(N)nc(N)c1-c1ccc(N2CCN(C)CC2)c(N)c1
IC50 [1]: > 25 µM

CCc1nc(N)nc(N)c1-c1ccc(N(CC)Cc2ccccc2)c(N)c1
IC50 [1]: 4 µM

CCc1nc(N)nc(N)c1-c1ccc(N2CCOCC2)c([N+](=O)[O-])c1
IC50 [1]: 8 µM

CCc1nc(N)nc(N)c1-c1ccc(N2CCNCC2)c([N+](=O)[O-])c1
IC50 [1]: 3.1 µM

CCc1nc(N)nc(N)c1-c1ccc(N(C)C)cc1
IC50 [1]: 6.2 µM

CCc1nc(N)nc(N)c1-c1ccc(N(C)C)c(N)c1
IC50 [1]: 67 µM

CCc1nc(N)nc(N)c1-c1ccc(N2CCCC2)c(N)c1
IC50 [1]: > 25 µM

CCc1nc(N)nc(N)c1-c1ccc(N2CCN(C)CC2)c([N+](=O)[O-])c1
IC50 [1]: 3.9 µM
